Data taken from publication PMC9033422 (RSC Advances, 2021).

Tests used:
[1] = tested on: human liver cancer cell lines SMMC-7721; assay: MTT cytotoxicity, SMMC-7721 cells, 24 h; type: cell-based; conditions: SMMC-7721, 24 h, read-out: IC50 (μM)/24 h SMMC-7721
Method in brief: (§1)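 Cells (1 × 10^4 per well, triplicate) were pre-cultured 24 h at 37 °C, then exposed 24 h at 37 °C to test compound at 10, 25, 50, 100 and 200 μg mL−1, with drug-free and DMSO solvent controls. MTT (2 mg mL−1 stock in PBS) was added for 4 h and formazan dissolved in DMSO. A568 was read; inhibition % = (A control − A dosed)/A control × 100.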

[2] = tested on: human benign liver cell lines LO2; assay: MTT cytotoxicity, LO2 cells, 24 h; type: cell-based; conditions: L02, 24 h, read-out: IC50 (μM)/24 h LO2
Method in brief: as §1

[3] = tested on: human liver cancer cell lines SMMC-7721; assay: MTT cytotoxicity of 12a in Fe2+ environment, SMMC-7721 cells, 48 h; type: cell-based; conditions: SMMC-7721, 48 h, read-out: IC50 (μM)/48 h SMMC-7721 with Fe2+
Method in brief: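 Cells at 1 × 10^4 per well, in triplicate, grew 12 h at 37 °C, then 12 h more in medium containing 100 μmol L−1 FeSO4. Medium was replaced with test compound (0.01, 0.1, 1, 10, 25 μg mL−1), with drug-free and DMSO solvent controls, for 48 h at 37 °C. MTT (2 mg mL−1 stock in PBS) was added for 4 h, formazan dissolved in DMSO, and A568 read.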

[4] = tested on: human benign colon cell lines CCD18CO; assay: MTT cytotoxicity of 12a, CCD18CO cells, 48 h; type: cell-based; conditions: CCD-18Co, read-out: IC50 (μM)/48 h CCD18CO
Method in brief: (§2)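 Seeding was 1 × 10^4 cells per well in triplicate, with 24 h pre-culture at 37 °C. No iron supplement was used. Test compound at 0.01, 0.1, 1, 10 and 25 μg mL−1 was given for 48 h at 37 °C, with drug-free and DMSO solvent controls. MTT (2 mg mL−1 stock in PBS) was added for 4 h, centrifuged, formazan dissolved in DMSO, and absorbance read at 568 nm.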

[5] = tested on: human benign breast cell lines MCF-10A; assay: MTT cytotoxicity of 12a, MCF-10A cells, 48 h; type: cell-based; conditions: read-out: IC50 (μM)/48 h MCF-10A
Method in brief: as §2

[6] = tested on: human benign prostate cell lines RWPE-1; assay: MTT cytotoxicity of 12a, RWPE-1 cells, 48 h; type: cell-based; conditions: RWPE-1, 48 h, read-out: IC50 (μM)/48 h RWPE-1
Method in brief: as §2

MHCC97H cell lines = assay: Annexin V-FITC/PI flow cytometry apoptosis assay; type: cell-based, human; conditions: 48 h
Method in brief: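 MHCC97H cells were seeded in triplicate and pre-cultured 24 h at 37 °C. Medium was replaced with test compound at 0.01, 1 or 25 μg mL−1, alongside drug-free and DMSO solvent controls, for 48 h at 37 °C. Cells were detached with 0.25% trypsin without EDTA, stained with Annexin V-FITC/PI for 5–15 min at room temperature in the dark, and analysed by flow cytometry. Quadrants: live, early apoptotic, late apoptotic, necrotic.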

Row | Structure (SMILES) | IC50 [1] [µM] | IC50 [2] [µM] | also measured
1 | C[C@H]1[C@@H](O)O[C@@H]2O[C@@]3(C)CC[C@H]4[C@H](C)CC[C@@H]1[C@@]24OO3 [DHA, Dihydroartemisinin, reference compound] | > 700 | 220 ± 40 | 
2 | COC1OC(=O)C(Cl)=C1N1CCN(CCCCCC[C@H]2CN([C@@H]3OC4O[C@@]5(C)CC[C@H]6[C@H](C)CC[C@@H]([C@H]3C)[C@@]46OO5)CCS2(=O)=O)CC1 (stereo partly drawn) [Hybrid 12a, 3-Chloro-4-(4-(6-((2S)-1,1-dioxido-4-((3R,5aS,6R,8aS,9R,10R,12aR)-3,6,9-trimethyldecahydro-3H-3,12-epoxy[1,2]dioxepino[4,3-i]isochromen-10-yl)thiomorpholin-2-yl)hexyl)piperazin-1-yl)-5-methoxyfuran-2(5H)-one] | 30 ± 40 | 700 ± 20 | IC50 [3]: 20 ± 30 µM; IC50 [4]: 60 ± 40 µM; IC50 [5]: 40 ± 40 µM; IC50 [6]: 100 ± 30 µM; percentage of apoptosis (MHCC97H cell lines; 0.01 μg mL^−1 (lowest concentration)): 7.67%; percentage of apoptosis (MHCC97H cell lines; 25 μg mL^−1 (highest concentration)): 59.76%
3 | CC(C)[C@@H]1CC[C@@H](C)C[C@@H]1O[C@H]1OC(=O)C(Cl)=C1N1CCN(CCCCCC[C@H]2CN([C@@H]3OC4O[C@@]5(C)CC[C@H]6[C@H](C)CC[C@@H]([C@H]3C)[C@@]46OO5)CCS2(=O)=O)CC1 (stereo partly drawn) [Hybrid 12b, (5S)-3-Chloro-4-(4-(6-((2S)-1,1-dioxido-4-((3R,5aS,6R,8aS,9R,10R,12aR)-3,6,9-trimethyldecahydro-3H-3,12-epoxy[1,2]dioxepino[4,3-i]isochromen-10-yl)thiomorpholin-2-yl)hexyl)piperazin-1-yl)-5-(((1S,2S,5R)-2-isopropyl-5-methylcyclohexyl)oxy)furan-2(5H)-one] | 320 ± 30 | 360 ± 30 | 
4 | C[C@H]1[C@H](N2CCS(=O)(=O)[C@@H](CCCCCCN3CCN(C4=C(Cl)C(=O)OC4O[C@H]4CC5CCC4(C)C5(C)C)CC3)C2)O[C@@H]2O[C@@]3(C)CC[C@H]4[C@H](C)CC[C@@H]1[C@@]24OO3 (stereo partly drawn) [Hybrid 12c, 3-Chloro-4-(4-(6-((S)-1,1-dioxido-4-((3R,5aS,6R,8aS,9R,10R,12R,12aR)-3,6,9-trimethyldecahydro-3H-3,12-epoxy[1,2]dioxepino[4,3-i]isochromen-10-yl)thiomorpholin-2-yl)hexyl)piperazin-1-yl)-5-(((2S)-1,7,7-trimethylbicyclo[2.2.1]heptan-2-yl)oxy)furan-2(5H)-one] | 70 ± 40 | 70 ± 30 | 
5 | COC1OC(=O)C(Br)=C1N1CCN(CCCCCC[C@H]2CN([C@@H]3OC4O[C@@]5(C)CC[C@H]6[C@H](C)CC[C@@H]([C@H]3C)[C@@]46OO5)CCS2(=O)=O)CC1 (stereo partly drawn) [Hybrid 12d, 3-Bromo-4-(4-(6-((2S)-1,1-dioxido-4-((3R,5aS,6R,8aS,9R,10R,12aR)-3,6,9-trimethyldecahydro-3H-3,12-epoxy[1,2]dioxepino[4,3-i]isochromen-10-yl)thiomorpholin-2-yl)hexyl)piperazin-1-yl)-5-methoxyfuran-2(5H)-one] | 340 ± 20 | 370 ± 40 | 
6 | CC(C)[C@@H]1CC[C@@H](C)C[C@@H]1O[C@H]1OC(=O)C(Br)=C1N1CCN(CCCCCC[C@H]2CN([C@@H]3OC4O[C@@]5(C)CC[C@H]6[C@H](C)CC[C@@H]([C@H]3C)[C@@]46OO5)CCS2(=O)=O)CC1 (stereo partly drawn) [Hybrid 12e, (5S)-3-Bromo-4-(4-(6-((2S)-1,1-dioxido-4-((3R,5aS,6R,8aS,9R,10R,12aR)-3,6,9-trimethyldecahydro-3H-3,12-epoxy[1,2]dioxepino[4,3-i]isochromen-10-yl)thiomorpholin-2-yl)hexyl)piperazin-1-yl)-5-(((1S,2S,5R)-2-isopropyl-5-methylcyclohexyl)oxy)furan-2(5H)-one] | 210 ± 20 | 330 ± 30 | 
7 | C[C@H]1[C@H](N2CCS(=O)(=O)[C@@H](CCCCCCN3CCN(C4=C(Br)C(=O)O[C@@H]4O[C@H]4CC5CCC4(C)C5(C)C)CC3)C2)O[C@@H]2O[C@@]3(C)CC[C@H]4[C@H](C)CC[C@@H]1[C@@]24OO3 [Hybrid 12f, (5S)-3-Bromo-4-(4-(6-((S)-1,1-dioxido-4-((3R,5aS,6R,8aS,9R,10R,12R,12aR)-3,6,9-trimethyldecahydro-3H-3,12-epoxy[1,2]dioxepino[4,3-i]isochromen-10-yl)thiomorpholin-2-yl)hexyl)piperazin-1-yl)-5-(((2S)-1,7,7-trimethylbicyclo[2.2.1]heptan-2-yl)oxy)furan-2(5H)-one] | 220 ± 30 | 300 ± 30 | 
8 | CC[C@]1(O)C[C@H]2CN(CCc3c([nH]c4ccccc34)[C@@](C(=O)OC)(c3cc4c(cc3OC)N(C=O)[C@H]3[C@@](O)(C(=O)OC)[C@H](OC(C)=O)[C@]5(CC)C=CCN6CC[C@]43[C@@H]65)C2)C1 [VCR, vincristine, reference compound] | 270 ± 30 | 300 ± 20 | 
